# Data: ChEMBL document CHEMBL1125288, “Structure-activity relationships of 1-[(2-hydroxyethoxy)methyl]-6-(phenylthio)thymine analogues: effect of substitutions at the C-6 phenyl ring and at the C-5 position on anti-HIV-1 activity” (J Med Chem, 1992)
# pEC50: −log10 of the molar value.
# Key:
# [1] = Concentration required to achieve 50% protection of MT-4 cells against the cytopathic effect of HIV-1.; type: functional, cell-based; conditions: Homo sapiens, MT4
# Outline: (§1)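 MT-4 cells at 1 × 10^6 cells/mL were infected with HIV-1 (HTLV-IIIB) or HIV-2 (LAV-2ROD) at an MOI of 0.02 (virus titrated as CCID50 in MT-4). Cells were plated immediately onto serial compound dilutions from DMSO stocks of 50 mM or higher. After 4 days at 37 °C, viable cells were counted by MTT.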
# [2] = test system: MT4; experiment: Concentration required to reduce the viability of mock-infected MT-4 cells by 50%.; type: functional; conditions: Homo sapiens
# Outline: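 Mock-infected MT-4 cells were run in parallel with the antiviral assay: 1 × 10^6 cells/mL, serial compound dilutions, 4 days at 37 °C.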
# [3] = Concentration of compound required to reduce the viability of mock-infected PBL(peripheral blood lymphocytes) cells. by 50%; type: functional; conditions: Homo sapiens
# [4] = Concentration required inhibit HIV-1 (HTLV-IIIb strain) replication in PBL(peripheral blood lymphocytes) cells.; type: functional, cell-based; conditions: Homo sapiens
# Outline: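 Phytohemagglutinin-stimulated PBL at 1 × 10^6 cells/mL were infected with HIV-1 HTLV-IIIB at an MOI of 0.2 and cultured at 37 °C with varied compound concentrations. On day 4 cells were subcultured 1:5 into fresh medium with compound. On day 7, p24 antigen in the supernatant was measured by sandwich ELISA, and EC50 was derived.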
# [5] = Concentration of compound required to reduce the viability of mock-infected HIV-2 (LAV-2ROD)/MT-4 cells by 50%; type: functional; conditions: Homo sapiens, MT4
# Outline: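 Mock-infected MT-4 cells, run in parallel with the HIV-2 LAV-2ROD antiviral assay. Cells at 1 × 10^6 cells/mL were plated into wells holding serial compound dilutions, with DMSO stocks at 50 mM or higher. After 4 days at 37 °C, viable cells were counted by the MTT method.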
# [6] = Concentration required inhibit HIV-2 (LAV-2ROD)replication in MT-4 cells.; type: functional, cell-based; conditions: Homo sapiens, MT4; outline: as §1
pEC50 [1],SMILES,CC50 [2],CC50 [3],pEC50 [4],CC50 [5],pEC50 [6]
5.00,Cc1c(Sc2cccc(I)c2)n(COCCO)c(=O)[nH]c1=O,106 µM,–,–,–,–
4.72,COc1ccccc1Sc1c(C)c(=O)[nH]c(=O)n1COCCO,> 250 µM,–,–,–,–
4.89,Cc1c(Sc2cccc(Cl)c2)n(COCCO)c(=O)[nH]c1=O,210 µM,–,–,–,–
4.15,Cc1ccccc1Sc1c(C)c(=O)[nH]c(=O)n1COCCO,> 250 µM,–,–,–,–
5.59,Cc1cccc(Sc2c(C)c(=O)[nH]c(=O)n2COCCO)c1,420 µM,–,–,–,–
5.60,C=CCc1c(Sc2ccccc2)n(COCCO)c(=O)[nH]c1=O,183 µM,–,–,–,–
< 3.89,Cc1c(Sc2ccccc2Cl)n(COCCO)c(=O)[nH]c1=O,130 µM,–,–,–,–
7.20,CC(C)c1c(Sc2ccccc2)n(COCCO)c(=O)[nH]c1=O,231 µM,–,–,–,–
5.24,Cc1c(Sc2cccc(Br)c2)n(COCCO)c(=O)[nH]c1=O,141 µM,–,–,–,–
3.66,Cc1ccc(Sc2c(C)c(=O)[nH]c(=O)n2COCCO)cc1,> 250 µM,–,–,–,–
6.01,Cc1c(Sc2ccccc2)n(COCCO)c(=S)[nH]c1=O,123 µM,–,–,–,–
4.09,Cc1c(Sc2cccc(O)c2)n(COCCO)c(=O)[nH]c1=O,446 µM,–,–,–,–
5.47,CCCc1c(Sc2ccccc2)n(COCCO)c(=O)[nH]c1=O,244 µM,–,–,–,–
< 5.18,COC(=O)c1c(Sc2ccccc2)n(COCCO)c(=O)[nH]c1=O,6.6 µM,–,–,–,–
6.92,CCc1c(Sc2ccccc2)n(COCCO)c(=O)[nH]c1=O,400 µM,108 µM,6.72,400 µM,< 3.40

# Second part, the compound before the results:
SMILES,pEC50 [1],CC50 [2],CC50 [3],pEC50 [4],CC50 [5],pEC50 [6]
Cc1c(Sc2cc(Cl)cc(Cl)c2)n(COCCO)c(=O)[nH]c1=O,5.89,130 µM,–,–,–,–
COC(=O)c1cccc(Sc2c(C)c(=O)[nH]c(=O)n2COCCO)c1,5.10,221 µM,–,–,–,–
Cc1c(Sc2ccc([N+](=O)[O-])cc2)n(COCCO)c(=O)[nH]c1=O,< 3.72,190 µM,–,–,–,–
Cc1c(Sc2cccc(F)c2)n(COCCO)c(=O)[nH]c1=O,5.48,282 µM,–,–,–,–
Cc1cn([C@H]2C[C@H](N=[N+]=[N-])[C@@H](CO)O2)c(=O)[nH]c1=O [ZIDOVUDINE],8.22,7.8 µM,–,–,–,–
Cc1c(Sc2ccccc2[N+](=O)[O-])n(COCCO)c(=O)[nH]c1=O,3.85,> 250 µM,–,–,–,–
Cc1cc(C)cc(Sc2c(C)c(=O)[nH]c(=S)n2COCCO)c1,6.66,172 µM,–,–,–,–
Cc1cc(C)cc(Sc2c(C)c(=O)[nH]c(=O)n2COCCO)c1,–,243 µM,–,–,–,–
Cc1c(Sc2ccc(C#N)cc2)n(COCCO)c(=O)[nH]c1=O,< 3.60,> 250 µM,–,–,–,–
Cc1c(Sc2ccc(Cl)cc2)n(COCCO)c(=O)[nH]c1=O,< 3.60,> 250 µM,–,–,–,–
Cc1c(Sc2ccc(O)cc2)n(COCCO)c(=O)[nH]c1=O,< 3.56,277 µM,–,–,–,–
Cc1c(Sc2cccc(C(=O)O)c2)n(COCCO)c(=O)[nH]c1=O,< 3.45,352 µM,–,–,–,–
Cc1cc(C)cc(Sc2c(C(C)C)c(=O)[nH]c(=O)n2COCCO)c1,–,128 µM,–,–,–,–
Cc1c(Sc2ccccc2)n(COCCO)c(=O)[nH]c1=O [HEPT],5.15,743 µM,640 µM,5.10,740 µM,< 3.60
Cc1c(Sc2ccc(F)cc2)n(COCCO)c(=O)[nH]c1=O,< 3.60,> 250 µM,–,–,–,–
COc1cccc(Sc2c(C)c(=O)[nH]c(=O)n2COCCO)c1,4.66,> 250 µM,–,–,–,–
CCc1c(Sc2cc(Cl)cc(Cl)c2)n(COCCO)c(=O)[nH]c1=O,7.85,51 µM,–,–,–,–
O=C(Nc1ccccc1)c1c(Sc2ccccc2)n(COCCO)c(=O)[nH]c1=O,< 4.74,18 µM,–,–,–,–
Cc1c(Sc2cccc(C(F)(F)F)c2)n(COCCO)c(=O)[nH]c1=O,4.35,196 µM,–,–,–,–
Cc1c(Sc2cccc(C#N)c2)n(COCCO)c(=O)[nH]c1=O,5.00,234 µM,–,–,–,–
CCc1cccc(Sc2c(C)c(=O)[nH]c(=O)n2COCCO)c1,5.57,181 µM,–,–,–,–
CC(=O)c1ccc(Sc2c(C)c(=O)[nH]c(=O)n2COCCO)cc1,< 3.96,110 µM,–,–,–,–
Cc1c(Sc2cccc(C(N)=O)c2)n(COCCO)c(=O)[nH]c1=O,< 3.51,306 µM,–,–,–,–
Cc1c(Sc2cccc(C(C)(C)C)c2)n(COCCO)c(=O)[nH]c1=O,4.92,75 µM,–,–,–,–
COc1ccc(Sc2c(C)c(=O)[nH]c(=O)n2COCCO)cc1,< 3.60,> 250 µM,–,–,–,–
CC(=O)c1cccc(Sc2c(C)c(=O)[nH]c(=O)n2COCCO)c1,5.14,228 µM,–,–,–,–
CCc1c(Sc2cc(C)cc(C)c2)n(COCCO)c(=O)[nH]c1=O,–,149 µM,–,–,–,–
Cc1c(Sc2cccc([N+](=O)[O-])c2)n(COCCO)c(=O)[nH]c1=O,4.47,170 µM,–,–,–,–
Cc1c(Sc2cccc(CO)c2)n(COCCO)c(=O)[nH]c1=O,< 3.53,292 µM,–,–,–,–
